Consider 22 compounds from ChEMBL document CHEMBL4138310 (J Med Chem, 2018).

Data set [1] is described as follows: Cytotoxicity against human MT4 cells after 5 days by MTT assay. The conditions noted are these: read-out: TD50. In kind it is cell-based. The procedure, abridged: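 Uninfected MT-4 cells given compound at several concentrations in 1% DMSO solution with 10% FBS. Incubated 5 days at 37 °C in CO2, in triplicate. Viability read by MTT optical density, with TD50 taken as the cytotoxic measure.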

The test system of data set [2] is Human immunodeficiency virus 1. Briefly: Antiviral activity against wild-type HIV1 pNL4-3 infected in human MT4 cells assessed as inhibition of virus-induced cytopathic effect after 5 days in absence of human serum by MTT assay. In kind it is functional, organism-based. Particulars: Human immunodeficiency virus 1, pNL4-3, MT4, 120 h. The procedure, abridged: (§1)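 MT-4 cells inoculated with HIV-1 pNL4-3, then given an equal volume of compound at several concentrations in 1% DMSO solution with 10% FBS. Incubated 5 days at 37 °C in CO2, in triplicate. MTT read by optical density, percent reduction of cytopathic effect calculated, and EC50 fitted to the median-effect equation. Values averaged over n = 3; the 50% human serum condition was run alongside.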
(In general: Cytopathic effects are the visible damage that an infection or toxin causes in cultured cells.)

The test system of data set [3] is Human immunodeficiency virus 1. Description: Ratio of EC50 for wild-type HIV1 pNL4-3 infected in human MT4 in presence of 50% of human serum to EC50 for wild-type HIV-1 pNL4-3 infected in human MT4 in absence of human serum. Format: functional. In short, it runs like this: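 Serum binding effect calculated as the pNL4-3 EC50 in 50% human serum divided by the EC50 in 0% serum, using MT-4 cytopathic-effect MTT assays run for 5 days at 37 °C.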

The target in data set [4] is Protease (Human immunodeficiency virus 1) (UniProt Q9YQ12). Description: Inhibition of recombinant HIV1 protease at 1 nM using H-Lys-Ala-Arg-Val-Tyr-Phe(p-NO2)-Glu-Ala-Nle-NH2 as substrate preincubated for 5 mins followed by substrate addition measured after 3 hrs by fluorescence-based assay. The procedure, abridged: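 Recombinant HIV-1 protease (40 ng/mL stock in pH 5.0 acetate/EDTA/NaCl/2-mercaptoethanol/NP-40/glycerol) mixed with inhibitor (10 nM solution in DMSO) in 200 mM MES-NaOH pH 5.5 with 2 mM DTT, 2 mM EDTA and 1 M NaCl. Preincubated 5 min at 37 °C, then 1.0 mM substrate solution added and incubated 3 h at 37 °C. Stopped with 1 N HCl. The Lys-Ala-Arg-Val-Tyr-OH product was quantified by RP-HPLC with fluorescence (Ex 275, Em 305 nm). Single determination.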

A short description of data set [5]: Ratio of EC50 for inhibition of protease L10F/V32I/M46I/I47V/Q58E/I84V mutant in HIV1 A17 infected in human MT4 cells to EC50 for wild-type HIV-1 pNL4-3 infected in human MT4 cells. In kind it is functional, Human immunodeficiency virus 1. In short, it runs like this:
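Ratio of EC50 values from MT-4 cytopathic-effect MTT assays (5 days, 37 °C, triplicate, median-effect fit). Numerator is LPV-resistant strain A1711, denominator is wild-type HIV-1 pNL4-3.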

Data set [6] has as its system Human immunodeficiency virus 1. Description: Antiviral activity against wild-type HIV1 pNL4-3 infected in human MT4 cells assessed as inhibition of virus-induced cytopathic effect after 5 days in presence of 50 % of human serum by MTT assay. Format: functional, organism-based. The conditions noted are these: Human immunodeficiency virus 1, pNL4-3, MT4, 120 h. The procedure, abridged:
as §1

Data set [7] can be described thus: Ratio of EC50 for inhibition of HIV1 A17 protease L10F/V32I/M46I/I47V/Q58E/I84V mutant infected in human MT4 cells to EC50 for wild-type HIV-1 3B infected in human MT4 cells. In kind it is functional, Human immunodeficiency virus 1.
For data set [8], the system named is Human immunodeficiency virus 1. Description: Antiviral activity against wild-type HIV1 3B infected in human MT4 cells assessed as inhibition of virus-induced cytopathic effect after 5 days by MTT assay. In kind it is functional, organism-based. The conditions noted are these: Human immunodeficiency virus 1, 3B, MT4, 120 h.
Data set [9] deals with Human immunodeficiency virus 1. Briefly: Antiviral activity against wild-type HIV1 pNL4-3 infected in CMVdeltaR8.91 transfected 293T cells after 48 hrs by lentiviral vector-based luciferase reporter gene assay. Format: functional, organism-based. The conditions noted are these: Human immunodeficiency virus 1, pNL4-3, HEK-293T. The procedure, abridged:
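pNL4-3-based luciferase reporter lentiviral vector made by transfecting 293T cells with pCMV-ΔR8.91 (wild-type or V32I/L33F/I54M/V82I or V32I/L33F/I54M/I84V protease) plus luciferase transfer and envelope plasmids, with or without inhibitor. After 48 h, fresh 293T cells infected with vector. IC50 for suppression of luciferase transduction taken from dose-response curve.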
On the technique in general: Reporter assays use an easily measured gene product as a stand-in for the process of interest.

For orientation: EC50 means the midpoint of the concentration-response curve. Broadly, the inhibition is how much of the control response was suppressed.

As for `Cc1ccccc1CNC(=O)[C@H]1N(C(=O)[C@@H](O)[C@H](Cc2ccccc2)NC(=O)[C@@H](NC(=O)c2cnc3ccccc3n2)[C@H]2CCOC2)CSC1(C)C`, the CC50 at 120 h in data set [1] is 10000 nM. Moreover, the concentration for a half-maximal effect (EC50) was 4 nM in data set [2] and 84 nM in data set [6]. The figures for the “Ratio EC50” value in [3] and in data set [5] were 21 and 24, respectively. In addition, in data set [4], the inhibition was 97%.
As to `CN(C)c1cccc(OCC(=O)N[C@H](C(=O)N[C@@H](Cc2ccccc2)[C@H](O)C(=O)N2CSC(C)(C)[C@H]2C(=O)NC2CCCC2)[C@H]2CCOC2)c1`, the concentration giving a half-maximal response (EC50) amounted to 10 nM in [2] and 103 nM in data set [6]. Further, the “Ratio EC50” value in data set [3] was 10. The inhibition in [4] was found to be 93%.
With `Cc1cccc(C)c1CNC(=O)[C@H]1N(C(=O)[C@@H](O)[C@H](Cc2ccccc2)NC(=O)[C@@H](NC(=O)c2cc3ccccc3o2)C(C)C)CSC1(C)C`, the “Ratio EC50” value in data set [7] came to 61. In addition, in data set [4], the inhibition was determined as 93%. Besides, the EC50 in data set [8] amounted to 18 nM.
In the same order, the values of `COc1cccc2cc(C(=O)N[C@H](C(=O)N[C@@H](Cc3ccccc3)[C@H](O)C(=O)N3CSC(C)(C)[C@H]3C(=O)NCc3c(C)cccc3C)C(C)C)oc12` are more than 103, 95% and less than 3 nM.
As for `C=CCNC(=O)[C@H]1N(C(=O)[C@@H](O)[C@H](Cc2ccccc2)NC(=O)[C@@H](NC(=O)COc2cccc(N(C)C)c2)[C@H]2CCOC2)CSC1(C)C`, the EC50 in data set [2] came to 8 nM; in data set [6], 190 nM. Further, the “Ratio EC50” value in data set [3] was determined as 24. In addition, in [4], the inhibition is 95%.
Compound `CC(C)CN(C[C@@H](O)[C@H](Cc1ccccc1)NC(=O)O[C@H]1CO[C@H]2OCC[C@H]21)S(=O)(=O)c1ccc(N)cc1` registered a concentration for a half-maximal effect (EC50) in data set [9] of 0.82 nM.
As to `Cc1cccc(C)c1CNC(=O)[C@H]1N(C(=O)[C@@H](O)[C@H](Cc2ccccc2)NC(=O)[C@@H](NC(=O)c2cc3ccccc3o2)[C@H]2CCOC2)CSC1(C)C`, in data set [1], the CC50 at 120 h is 38000 nM. Also, the EC50 was 12 nM in data set [2] and 90 nM in [6]. Besides, the “Ratio EC50” value in [3] worked out at 7.5; in data set [5], 57. Further, in data set [4], the inhibition was determined as 97%.
Consider `Cc1cccc(C)c1CNC(=O)[C@H]1N(C(=O)[C@@H](O)[C@H](Cc2ccccc2)NC(=O)[C@@H](NC(=O)COc2cccc(N(C)C)c2)[C@H]2CCOC2)CSC1(C)C`, for which, in data set [1], the CC50 at 120 h worked out at 60000 nM. Further, the values for the EC50 in [2] and in data set [6] were less than 3 nM and 15 nM, respectively. Moreover, the “Ratio EC50” value in [3] was more than 5; in data set [5], more than 55. For the same compound, the inhibition in data set [4] turned out to be 97%.
As to `COc1cccc2cc(C(=O)N[C@@H](CC(N)=O)C(=O)N[C@@H](Cc3ccccc3)[C@H](O)C(=O)N3CSC(C)(C)[C@H]3C(=O)NCc3c(C)cccc3C)oc12`, the half-maximal effective concentration (EC50) in data set [2] turned out to be 60 nM. In data set [4], the inhibition was 96%. For the same compound, the “Ratio EC50” value in [5] was determined as 1.4.
For the compound `CN(C)c1cccc(OCC(=O)N[C@H](C(=O)N[C@@H](Cc2ccccc2)[C@H](O)C(=O)N2CSC(C)(C)[C@H]2C(=O)N[C@H]2CCc3ccccc32)[C@H]2CCOC2)c1`, the results for the 50% effective concentration (EC50) in data set [2] and in data set [6] were 5 nM and 30 nM, respectively. Besides, the “Ratio EC50” value in [3] is given as 6. Besides, the inhibition in [4] came to 97%.
Turning to `Cc1cccc(C)c1OCC(=O)N[C@@H](Cc1ccccc1)[C@@H](O)C[C@H](Cc1ccccc1)NC(=O)[C@H](C(C)C)N1CCCNC1=O` [LOPINAVIR], the CC50 at 120 h in data set [1] was more than 10000 nM.
Turning to `Cc1cccc(C)c1CNC(=O)[C@H]1N(C(=O)[C@@H](O)[C@H](Cc2ccccc2)NC(=O)[C@H](CC(N)=O)NC(=O)c2cc3ccccc3o2)CSC1(C)C`, in [7], the “Ratio EC50” value came out at 1.6. Besides, the inhibition in [4] was 97%. In data set [8], the half-maximal effective concentration (EC50) was determined as 38 nM.
Regarding `Cc1ccccc1CNC(=O)[C@H]1N(C(=O)[C@@H](O)[C@H](Cc2ccccc2)NC(=O)[C@@H](NC(=O)COc2cccc3cnccc23)[C@H]2CCOC2)CSC1(C)C`, the concentration giving a half-maximal response (EC50) turned out to be 21 nM in data set [2] and 4350 nM in data set [6]. In addition, the “Ratio EC50” value in data set [3] came out at 207. In addition, the inhibition in data set [4] turned out to be 97%.
In the same order, the values of `Cc1cccc(C)c1CNC(=O)[C@H]1N(C(=O)[C@@H](O)[C@H](Cc2ccccc2)NC(=O)[C@@H](NC(=O)c2cc(=O)c3ccccc3o2)[C@H]2CCOC2)CSC1(C)C` are 5 nM, 115 nM, 23 and 98%.
On to `Cc1cccc(C)c1CNC(=O)[C@H]1N(C(=O)[C@@H](O)[C@H](Cc2ccccc2)NC(=O)[C@@H](NC(=O)COc2cccc(Nc3ccccc3)c2)[C@H]2CCOC2)CSC1(C)C`, for which the CC50 at 120 h in [1] was determined as 39000 nM. The figures for the concentration giving a half-maximal response (EC50) in data set [2] and in [6] were 5 nM and 103 nM, respectively. Also, the “Ratio EC50” value is 21 in data set [3] and 45 in data set [5]. In addition, the inhibition in data set [4] turned out to be 93%.
In the case of `Cc1ccccc1CNC(=O)[C@H]1N(C(=O)[C@@H](O)[C@H](Cc2ccccc2)NC(=O)[C@@H](NC(=O)c2ccc3ccccc3n2)[C@@H]2CCOC2)CSC1(C)C`, the values for the EC50 in data set [2] and in [6] were 26 nM and 602 nM, respectively. Further, in [3], the “Ratio EC50” value is 23. Further, in data set [4], the inhibition is 69%.
As for `Cc1ccccc1CNC(=O)[C@H]1N(C(=O)[C@@H](O)[C@H](Cc2ccccc2)NC(=O)[C@@H](NC(=O)c2cnc3ccccc3n2)[C@@H]2CCOC2)CSC1(C)C`, the EC50 in data set [2] stood at 12 nM; in data set [6] it was 131 nM. Besides, the “Ratio EC50” value in [3] is 11. Besides, the inhibition in [4] is 86%.
In the same order, the values of `CN(C)c1cccc(OCC(=O)N[C@H](C(=O)N[C@@H](Cc2ccccc2)[C@H](O)C(=O)N2CSC(C)(C)[C@H]2C(=O)NC/C=C\CO)[C@H]2CCOC2)c1` are 567 nM, 2050 nM, 3.6 and 94%.
Regarding `Cc1cccc(C)c1CNC(=O)[C@H]1N(C(=O)[C@@H](O)[C@H](Cc2ccccc2)NC(=O)[C@@H](NC(=O)COc2cccc3cnccc23)[C@H]2CCOC2)CSC1(C)C`, the EC50 was found to be 60 nM in data set [2] and 143 nM in data set [6]. In data set [3], the “Ratio EC50” value is reported as 2.4. Moreover, in data set [4], the inhibition is 98%.
In the same order, the values of `C=C(C)CNC(=O)[C@H]1N(C(=O)[C@@H](O)[C@H](Cc2ccccc2)NC(=O)[C@@H](NC(=O)COc2cccc(N(C)C)c2)[C@H]2CCOC2)CSC1(C)C` are 7 nM, 49 nM, 7 and 97%.
Consider `Cc1ccccc1CNC(=O)[C@H]1N(C(=O)[C@@H](O)[C@H](Cc2ccccc2)NC(=O)[C@@H](NC(=O)c2ccc3ccccc3n2)[C@H]2CCOC2)CSC1(C)C`, for which the half-maximal effective concentration (EC50) in data set [2] is less than 3 nM; in [6], 411 nM. Further, in data set [3], the “Ratio EC50” value is more than 137. Also, the inhibition in [4] worked out at 96%.
As for `CN(C)c1cccc(OCC(=O)N[C@H](C(=O)N[C@@H](Cc2ccccc2)[C@H](O)C(=O)N2CSC(C)(C)[C@H]2C(=O)N[C@H]2c3ccccc3C[C@H]2O)[C@H]2CCOC2)c1`, the 50% effective concentration (EC50) was 4 nM in data set [2] and 79 nM in data set [6]. The “Ratio EC50” value in data set [3] amounted to 20. Further, in data set [4], the inhibition came out at 95%.
